Bioassay records from PubChem.
Cl transport mod = KCC2 (human) Cl- transport modulation | B-score of Tl+ flux slope (higher = more flux/activation; lower = inhibition) at 10 µM | hit rate 2.2% among 190,000 | AID 1456 | KCC2 cells, thallium flux FluoZin-2 fluorescence | Q9H2X9;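 active = thallium flux slope and its plate-corrected score both differing from the plate sample mean at a set confidence after two filtering rounds, in either direction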;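 note: slope of fluorescence scaled to starting intensity during 10 to 20 s after thallium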
Target sequence (Q9H2X9 whole entry, looked up): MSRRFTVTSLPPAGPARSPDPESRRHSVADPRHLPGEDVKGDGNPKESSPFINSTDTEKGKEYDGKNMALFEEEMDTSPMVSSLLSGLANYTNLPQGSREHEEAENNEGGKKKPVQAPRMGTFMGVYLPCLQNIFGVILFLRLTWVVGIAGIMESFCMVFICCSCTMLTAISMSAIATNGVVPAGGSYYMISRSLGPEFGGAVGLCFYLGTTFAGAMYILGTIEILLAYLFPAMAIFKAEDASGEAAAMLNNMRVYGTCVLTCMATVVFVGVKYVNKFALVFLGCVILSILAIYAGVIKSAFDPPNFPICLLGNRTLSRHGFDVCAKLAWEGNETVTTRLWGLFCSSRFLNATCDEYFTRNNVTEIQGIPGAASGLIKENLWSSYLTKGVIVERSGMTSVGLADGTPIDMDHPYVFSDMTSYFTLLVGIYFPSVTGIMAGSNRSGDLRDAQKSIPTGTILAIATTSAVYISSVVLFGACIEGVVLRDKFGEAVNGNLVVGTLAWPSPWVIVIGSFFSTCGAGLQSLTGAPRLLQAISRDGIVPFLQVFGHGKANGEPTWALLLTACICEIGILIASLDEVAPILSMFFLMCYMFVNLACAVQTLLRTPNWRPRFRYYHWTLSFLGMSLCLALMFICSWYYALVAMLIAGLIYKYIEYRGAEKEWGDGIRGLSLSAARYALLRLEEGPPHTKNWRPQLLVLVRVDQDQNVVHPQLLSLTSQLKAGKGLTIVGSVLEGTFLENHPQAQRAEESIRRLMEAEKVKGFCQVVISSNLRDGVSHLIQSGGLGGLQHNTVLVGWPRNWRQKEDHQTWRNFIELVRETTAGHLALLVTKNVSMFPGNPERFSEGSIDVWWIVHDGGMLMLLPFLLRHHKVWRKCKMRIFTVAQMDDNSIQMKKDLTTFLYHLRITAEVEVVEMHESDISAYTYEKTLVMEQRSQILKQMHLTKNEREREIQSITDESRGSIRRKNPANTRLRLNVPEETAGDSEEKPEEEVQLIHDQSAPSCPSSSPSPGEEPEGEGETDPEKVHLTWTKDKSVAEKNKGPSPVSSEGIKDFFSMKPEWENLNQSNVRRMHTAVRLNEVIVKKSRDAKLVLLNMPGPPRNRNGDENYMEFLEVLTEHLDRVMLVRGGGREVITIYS
WT yeast gro inh = growth inhibition of WT yeast, mitochondrial fusion screen. inhibition, % at 10 µM. mitochondrial fusion phenotypic screen, WT strain. AID 1362. hit rate 2.1% among 190,000; in the data active = inhibition above about 58%; tested in S. cerevisiae
Insulin prom up = MIN6 insulin promoter up-regulation; MIN6 insulin promoter-GFP reporter, high-content imaging; hits give high values; z-score at 5 µM; hit rate 0.3% among 190,000;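 active = z-score above 3 at 5 µM with at least 500 cells counted in the well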
Autophagy HCS = modulators of autophagy | MEF GFP-LC3 puncta imaging; test concentration mostly 10 µM | calls only at 10 µM (by protocol) | hit rate 0.98% among 190,000 | AID 463193;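 active = percentage of spot-positive cells more than 3 SD above its plate mean, without a fluorescence outlier flag or 80% toxicity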;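 note: spot-positive cell cutoff set from DMSO-treated cells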
Rad51 HR inh = blocks human Rad51 in homologous recombination; Q06609; hRad51 DNA strand exchange, fluorescence dequenching; inhibition, % at 10 µM; hit rate 0.085% among 200,000; AID 1385;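 active = inhibition above 40% at the single screening dose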;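 note: 0% = DMSO control wells and 100% = blanks with heterologous ssDNA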
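material = hRad51 filaments on single-stranded DNA | reagent = Donor/quencher-labelled 47-bp dsDNA substrate | compound = 10 µM final, single point | schedule = strand-exchange reaction 15 min at room temperature | measured by = fluorescein emission 520 nm, excitation 485 nm | read-out basis = % inhibition versus plate control and blank means | benchmarks = plate controls and plate blanks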
SKKanGAS inh = inhibitors of SKKanGAS S. pyogenes growth in kanamycin (SK-promoter or general growth effect); AID 1662; hit rate 1.3% among 300,000; BacTiter-Glo, 6 h; inhibition, % at 7.5 µM;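 active = mean replicate score, as percent of positive control median, at least 50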;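 note: strain carries kanamycin resistance gene driven by streptokinase promoter and grows in 40 µg/ml kanamycin; loss of luminescence reflects streptokinase promoter inhibition or plain growth inhibition; 0% = median of DMSO wells and 100% = positive control at its reference dose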
* marks the source's active call; other numbers are inactive results; i = inactive; ? = inconclusive; . = no result shown; + = active, no number. Hits are enriched below; roughly 4.2% of the tested compounds scored in any of these assays.

SMILES	Cl transport mod	WT yeast gro inh	Insulin prom up	Autophagy HCS	Rad51 HR inh	SKKanGAS inh
Cc1cccc(N=N/C(=C\O)C(=O)c2ccc(Br)cc2)c1	0.87	96*	-0.64	i	-6	53*
CCOc1ccccc1C(=O)N1CCN(c2cccc(Cl)c2)CC1	-0.017	17	-0.88	+	-2	-6
CCN(CC)S(=O)(=O)c1cccc(-c2n[nH]c(=S)n2/N=C/c2ccc(OC)cc2)c1	1.2	-4	-0.37	i	.	46
CC(C)OC(=O)c1c2nc3ccccc3nc2n2c1[nH]c(=O)c1ccccc12	125*	-10	0.12	i	.	55*
CCCNC(=O)Cn1c(-c2ccc(F)cc2)cc(C(=O)OCC)c1C	0.26	2	.	+	-55	4
Cc1cc(NC(=O)c2cccs2)ncc1NC(=O)C(C)(C)C	.	.	.	.	.	0
Cc1ccc(CNC(=O)CC(C)S(=O)(=O)c2ccc3c(c2)NC(=O)C(C)S3)cc1 (stereo not drawn)	.	.	.	.	.	-2
COc1ccc(OC)c2c1sc(=NC(=O)c1cccc(N3C(=O)CCC3=O)c1)n2C	1.7	3	-0.25	+	6	-1
O=C(Nc1nnc(SCc2ccc(F)cc2)s1)c1ccc2ncsc2c1	-1.3	-7	-0.86	i	-2	-10
CC(=O)c1cccn1S(=O)(=O)c1ccccc1	.	.	.	.	.	-3
O=C(Cc1ccccc1F)NCC1(N2CCOCC2)CCCCC1	-0.29	.	-0.04	.	.	0
CC1SCCN1S(=O)(=O)c1ccc2ccccc2c1 (stereo not drawn)	0.29	-19	.	i	5	7
C/C=C/C=C/C(=O)[C@@H]1[C@@H]([C@]2(C)OC(=O)C(C)=C2O)[C@H]2/C(=C(O)/C=C/C=C/C)C(=O)[C@]1(C)C(=O)C2(C)O (stereo partly drawn)	-0.017	.	0.45	.	-1	0
Cc1ccc(-n2c(=S)[nH]c3sc4c(c3c2=O)CCc2ccccc2-4)cc1	9.1*	-2	-0.25	i	6	6
NC(=O)CC(NC(=O)Cc1ccc(Br)cc1)c1ccc(NCCc2ccc(Cl)cc2)c([N+](=O)[O-])c1 (stereo not drawn)	1	.	-0.66	.	-2	5
Cc1ccccc1CN1CCc2c(OCC(=O)N3CCCc4ccccc43)cccc2C1=O	-1.4	62*	-0.19	i	-4	18
C/C(=N\NC(=O)c1cc(C(C)(C)C)[nH]n1)C12CC3CC(CC(C3)C1)C2	-0.51	20	.	+	-7	1
CSc1ccc(CN(C)CC(=O)Nc2cccc(Br)c2)cc1	0.047	48	-0.5	i	-8	-7
O=C(/C=C/c1cccs1)NC(=S)NNC(=O)c1ccccc1O	12*	30	-4.8	i	8	79*
CCCCC1=CC2=C(c3ccco3)C(=O)C(C)(OC(=O)c3ccc(OC)cc3)C(=O)C2=CN1CC(C)C (stereo not drawn)	0.031	.	4.3*	.	2	3
CNC(=O)c1ccsc1NC(=O)c1ccc2c(c1)CCCC2	0.28	72*	-2.2	i	.	0
CCOC(=O)c1c(N)sc(C(O)(C(F)(F)F)C(F)(F)F)c1-c1ccc(Cl)cc1	0.59	96*	0.23	i	-7	76*
CCOC(=O)c1sc(NC(=S)NC(=O)c2ccccc2)c(C(=O)OCC)c1C	0.47	4	-0.47	+	.	-8
CC[n+]1c(C=C2C=C(C)OC(C)=C2)sc2ccccc21	-0.092	69*	?	+	-2	5
N#C/C(=N\Nc1ccc(Cl)cc1)C(N)=S	-1.9	.	-0.52	.	.	97*
SMILES	Cl transport mod	WT yeast gro inh	Insulin prom up	Autophagy HCS	Rad51 HR inh	SKKanGAS inh
CCc1ccc(NC(=O)CSc2nc3cc(C(=O)OC)ccc3c(=O)n2Cc2ccco2)cc1	-0.99	-14	0.14	i	-9	10
CCCCOC(=O)Cn1c2ccc(OC)cc2c2nc3ccccc3nc21	0.17	-2	0.44	+	-4	-5
CCC(C)NC(=O)CN(C1CCCCC1)S(=O)(=O)c1ccc(F)cc1 (stereo not drawn)	.	.	.	.	.	0
COC(=O)c1cc2n(n1)CCN(Cc1ccc(F)cc1)C2=O	-0.46	9	-1.5	i	46*	1
Cc1ccc(C)c(N2C(=O)C3C4C=CC(CC4)C3C2=O)c1 (stereo not drawn)	.	.	.	.	.	-2
CNC(=S)N(CCc1cccc(C)c1)Cc1cc2cc(OC)c(OC)cc2[nH]c1=O	0.7	-13	-0.48	i	.	2
O=C(/C=C/c1ccco1)NC(=S)Nc1ccccc1	.	.	.	.	.	2
Oc1ccc(CN2CCN(c3ccccc3)CC2)c2cccnc12	1.2	-11	?	i	11	55*
